Measured values reported in ChEMBL document CHEMBL5303300, “EUbOPEN Chemogenomics Library - Multiplex” (2023).
Values joined by “and” are separate entries in the source; they are usually repeats but may differ in a detail not shown here. Identical values can stand only once.

System: Fibroblast
Test: Multiplex assay against human fibroblast
Type: toxicity, cell-based
Settings: number of replicates 2
How it was run: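 With compound added, live cells were imaged on a CQ1 microscope at 37°C and 5% CO2; staining with Hoechst33342, BioTracker Green Microtubule Cytoskeleton Dye, MitoTracker Red and Annexin V Alexa Fluor 680 had been done at seeding. The CellPathfinder machine-learning gating scheme split cells into Hoechst high-intensity objects or normal cells, normal cells into healthy, pyknosed or fragmented nuclei, and pyknosed cells into mitotic or apoptotic. The tubulin, mitochondrial-mass and membrane-permeability phenotypes are per cents of healthy-nucleus cells.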

[1] = 12 h, 1 µM, compound concentration 1 uM
[2] = 12 h, 10 µM, compound concentration 10 uM
[3] = 24 h, 1 µM, compound concentration 1 uM
[4] = 24 h, 10 µM, compound concentration 10 uM
[5] = 48 h, 1 µM, compound concentration 1 uM
[6] = 48 h, 10 µM, compound concentration 10 uM

## CCn1ccc(Nc2ncc3c(n2)-c2c(nn(C)c2-c2ccc(-c4cnn(C)c4)cc2Cl)CC3)n1
[1]
  Population Apoptotic (%): 36% and 33%
  Population Fragmented Nuclei (%): 11% and 9%
  Population Healthy Nuclei (%): 71% and 65%
  Population Hoechst High Intensity Objects (%): 0%
  Population Membrane Permeable-Phenotype (%): 8% and 7%
  Population Mitochondria Different-Phenotype (%): 1% and 2%
  Population Mitotic Cells (%): 63% and 66%
  Population Normal (%): 99%
  Population Pyknosed Nuclei (%): 17% and 25%
  Population Tubulin-Different-Phenotype (%): 14% and 18%
  Total Cell Count: 258 and 213
[2]
  Population Apoptotic (%): 51% and 48%
  Population Fragmented Nuclei (%): 11%
  Population Healthy Nuclei (%): 75% and 69%
  Population Hoechst High Intensity Objects (%): 0%
  Population Membrane Permeable-Phenotype (%): 5% and 6%
  Population Mitochondria Different-Phenotype (%): 2% and 1%
  Population Mitotic Cells (%): 48% and 51%
  Population Normal (%): 100%
  Population Pyknosed Nuclei (%): 13% and 19%
  Population Tubulin-Different-Phenotype (%): 56% and 41%
  Total Cell Count: 204 and 191
[3]
  Population Apoptotic (%): 40% and 49%
  Population Fragmented Nuclei (%): 10% and 7%
  Population Healthy Nuclei (%): 75% and 66%
  Population Hoechst High Intensity Objects (%): 0%
  Population Membrane Permeable-Phenotype (%): 2% and 6%
  Population Mitochondria Different-Phenotype (%): 0% and 1%
  Population Mitotic Cells (%): 59% and 50%
  Population Normal (%): 100% and 99%
  Population Pyknosed Nuclei (%): 13% and 25%
  Population Tubulin-Different-Phenotype (%): 7% and 8%
  Total Cell Count: 239 and 234
[4]
  Population Apoptotic (%): 60% and 55%
  Population Fragmented Nuclei (%): 8% and 6%
  Population Healthy Nuclei (%): 78% and 77%
  Population Hoechst High Intensity Objects (%): 0%
  Population Membrane Permeable-Phenotype (%): 1% and 4%
  Population Mitochondria Different-Phenotype (%): 1% and 2%
  Population Mitotic Cells (%): 40% and 44%
  Population Normal (%): 100% and 99%
  Population Pyknosed Nuclei (%): 12% and 15%
  Population Tubulin-Different-Phenotype (%): 62% and 39%
  Total Cell Count: 202 and 187
[5]
  Population Apoptotic (%): 71% and 69%
  Population Fragmented Nuclei (%): 13% and 12%
  Population Healthy Nuclei (%): 75% and 67%
  Population Hoechst High Intensity Objects (%): 0%
  Population Membrane Permeable-Phenotype (%): 2% and 3%
  Population Mitochondria Different-Phenotype (%): 0%
  Population Mitotic Cells (%): 28% and 30%
  Population Normal (%): 99% and 100%
  Population Pyknosed Nuclei (%): 11% and 19%
  Population Tubulin-Different-Phenotype (%): 6% and 7%
  Total Cell Count: 252 and 233
[6]
  Population Apoptotic (%): 84% and 82%
  Population Fragmented Nuclei (%): 14% and 8%
  Population Healthy Nuclei (%): 68% and 75%
  Population Hoechst High Intensity Objects (%): 0%
  Population Membrane Permeable-Phenotype (%): 2% and 3%
  Population Mitochondria Different-Phenotype (%): 4% and 3%
  Population Mitotic Cells (%): 15% and 17%
  Population Normal (%): 100%
  Population Pyknosed Nuclei (%): 16%
  Population Tubulin-Different-Phenotype (%): 56% and 38%
  Total Cell Count: 195 and 170

## Cc1cc(C2CCCNC2)ccc1Nc1ncc(Br)c(NCc2cccc3c2C(C)(C)C(=O)N3)n1 (configuration not stated)
[1]
  Population Apoptotic (%): 58% and 42%
  Population Fragmented Nuclei (%): 10%
  Population Healthy Nuclei (%): 61% and 64%
  Population Hoechst High Intensity Objects (%): 0%
  Population Membrane Permeable-Phenotype (%): 13% and 5%
  Population Mitochondria Different-Phenotype (%): 5% and 3%
  Population Mitotic Cells (%): 42% and 57%
  Population Normal (%): 99% and 100%
  Population Pyknosed Nuclei (%): 27% and 25%
  Population Tubulin-Different-Phenotype (%): 50% and 49%
  Total Cell Count: 184 and 193
[2]
  Population Apoptotic (%): 40% and 38%
  Population Fragmented Nuclei (%): 29% and 27%
  Population Healthy Nuclei (%): 59% and 56%
  Population Hoechst High Intensity Objects (%): 1% and 0%
  Population Membrane Permeable-Phenotype (%): 9% and 11%
  Population Mitochondria Different-Phenotype (%): 2% and 5%
  Population Mitotic Cells (%): 60% and 61%
  Population Normal (%): 98% and 99%
  Population Pyknosed Nuclei (%): 10% and 15%
  Population Tubulin-Different-Phenotype (%): 82% and 69%
  Total Cell Count: 382 and 328
[3]
  Population Apoptotic (%): 57% and 62%
  Population Fragmented Nuclei (%): 8% and 14%
  Population Healthy Nuclei (%): 71% and 60%
  Population Hoechst High Intensity Objects (%): 0%
  Population Membrane Permeable-Phenotype (%): 3% and 7%
  Population Mitochondria Different-Phenotype (%): 6% and 12%
  Population Mitotic Cells (%): 42% and 38%
  Population Normal (%): 100% and 99%
  Population Pyknosed Nuclei (%): 20% and 25%
  Population Tubulin-Different-Phenotype (%): 43% and 46%
  Total Cell Count: 198 and 199
[4]
  Population Apoptotic (%): 65% and 74%
  Population Fragmented Nuclei (%): 17% and 10%
  Population Healthy Nuclei (%): 59% and 62%
  Population Hoechst High Intensity Objects (%): 1% and 0%
  Population Membrane Permeable-Phenotype (%): 7% and 2%
  Population Mitochondria Different-Phenotype (%): 21% and 31%
  Population Mitotic Cells (%): 34% and 25%
  Population Normal (%): 98% and 99%
  Population Pyknosed Nuclei (%): 22% and 27%
  Population Tubulin-Different-Phenotype (%): 86% and 79%
  Total Cell Count: 279 and 234
[5]
  Population Apoptotic (%): 70% and 65%
  Population Fragmented Nuclei (%): 11% and 16%
  Population Healthy Nuclei (%): 73% and 63%
  Population Hoechst High Intensity Objects (%): 0%
  Population Membrane Permeable-Phenotype (%): 3%
  Population Mitochondria Different-Phenotype (%): 3% and 9%
  Population Mitotic Cells (%): 29% and 34%
  Population Normal (%): 100%
  Population Pyknosed Nuclei (%): 15% and 20%
  Population Tubulin-Different-Phenotype (%): 39% and 30%
  Total Cell Count: 180 and 175
[6]
  Population Apoptotic (%): 93% and 96%
  Population Fragmented Nuclei (%): 11% and 16%
  Population Healthy Nuclei (%): 40% and 48%
  Population Hoechst High Intensity Objects (%): 6% and 2%
  Population Mitochondria Different-Phenotype (%): 53% and 52%
  Population Mitotic Cells (%): 6% and 3%
  Population Normal (%): 93% and 97%
  Population Pyknosed Nuclei (%): 48% and 34%
  Population Tubulin-Different-Phenotype (%): 83% and 78%
  Total Cell Count: 164 and 169

## COCCN1CCN(CCn2ccc(Nc3ncc4c(n3)-c3c(nn(C)c3-c3ccccc3)C[C@H]4C)n2)CC1
[1]
  Population Apoptotic (%): 48% and 20%
  Population Fragmented Nuclei (%): 9% and 8%
  Population Healthy Nuclei (%): 73% and 72%
  Population Hoechst High Intensity Objects (%): 0%
  Population Membrane Permeable-Phenotype (%): 4% and 8%
  Population Mitochondria Different-Phenotype (%): 0% and 1%
  Population Mitotic Cells (%): 51% and 79%
  Population Normal (%): 100%
  Population Pyknosed Nuclei (%): 16% and 19%
  Population Tubulin-Different-Phenotype (%): 16% and 12%
  Total Cell Count: 202 and 275
[2]
  Population Apoptotic (%): 32% and 46%
  Population Fragmented Nuclei (%): 13% and 20%
  Population Healthy Nuclei (%): 57% and 61%
  Population Hoechst High Intensity Objects (%): 0%
  Population Membrane Permeable-Phenotype (%): 12% and 5%
  Population Mitochondria Different-Phenotype (%): 2%
  Population Mitotic Cells (%): 67% and 53%
  Population Normal (%): 99%
  Population Pyknosed Nuclei (%): 29% and 18%
  Population Tubulin-Different-Phenotype (%): 58% and 32%
  Total Cell Count: 222 and 175
[3]
  Population Apoptotic (%): 51% and 44%
  Population Fragmented Nuclei (%): 10% and 11%
  Population Healthy Nuclei (%): 72% and 69%
  Population Hoechst High Intensity Objects (%): 0%
  Population Membrane Permeable-Phenotype (%): 5% and 4%
  Population Mitochondria Different-Phenotype (%): 0%
  Population Mitotic Cells (%): 48% and 55%
  Population Normal (%): 99%
  Population Pyknosed Nuclei (%): 16% and 19%
  Population Tubulin-Different-Phenotype (%): 14% and 10%
  Total Cell Count: 188 and 271
[4]
  Population Apoptotic (%): 57% and 51%
  Population Fragmented Nuclei (%): 13% and 16%
  Population Healthy Nuclei (%): 59% and 64%
  Population Hoechst High Intensity Objects (%): 1% and 0%
  Population Membrane Permeable-Phenotype (%): 7% and 3%
  Population Mitochondria Different-Phenotype (%): 4% and 5%
  Population Mitotic Cells (%): 42% and 48%
  Population Normal (%): 98% and 100%
  Population Pyknosed Nuclei (%): 27% and 19%
  Population Tubulin-Different-Phenotype (%): 53% and 29%
  Total Cell Count: 201 and 173
[5]
  Population Apoptotic (%): 52% and 60%
  Population Fragmented Nuclei (%): 10% and 12%
  Population Healthy Nuclei (%): 74% and 72%
  Population Hoechst High Intensity Objects (%): 0%
  Population Membrane Permeable-Phenotype (%): 6% and 4%
  Population Mitochondria Different-Phenotype (%): 0%
  Population Mitotic Cells (%): 48% and 39%
  Population Normal (%): 100% and 99%
  Population Pyknosed Nuclei (%): 14% and 15%
  Population Tubulin-Different-Phenotype (%): 12% and 6%
  Total Cell Count: 171 and 271
[6]
  Population Apoptotic (%): 63% and 46%
  Population Fragmented Nuclei (%): 16% and 15%
  Population Healthy Nuclei (%): 65% and 66%
  Population Hoechst High Intensity Objects (%): 0%
  Population Membrane Permeable-Phenotype (%): 8% and 6%
  Population Mitochondria Different-Phenotype (%): 3% and 8%
  Population Mitotic Cells (%): 36% and 53%
  Population Normal (%): 99%
  Population Pyknosed Nuclei (%): 18% and 17%
  Population Tubulin-Different-Phenotype (%): 43% and 17%
  Total Cell Count: 201 and 161
